The assay relates to U2OS HRE-luciferase reporter, luminescence. Briefly: hypoxia response element transcription activators – U2OS cells, luminescence, dry powder, set 10, dose response (AID 504588). A digest of the protocol:
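Assay system: human U2OS osteosarcoma cells stably expressing 3×HRE-driven luciferase reporter. Input: 6,000 cells per well. Schedule: 24 h compound exposure at 37 °C, 5% CO2, 21% O2. Measured by: Steady-Glo luminescence. Compound dosing: 3-fold dilution series.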
With `c1ccc(CCNc2nc(-c3ccccn3)nnc2-c2ccccc2)cc1`, the AC40 is 2520 nM. As for `CC(C)(C)CCNc1nc(-c2ccccn2)nnc1-c1ccccc1`, the figure is 940 nM; as for `Clc1cccc(CNc2nc(-c3ccccn3)nnc2-c2ccccc2)c1`, 1310 nM; as for `c1ccc(-c2ccc(CNc3nc(-c4ccccn4)nnc3-c3ccccc3)cc2)cc1`, 360 nM. Take `CC(C)(C)c1ccc(CNc2nc(-c3ccccn3)nnc2-c2ccccc2)cc1`: the AC40 was 447 nM. For `c1ccc(-c2cccc(CNc3nc(-c4ccccn4)nnc3-c3ccccc3)c2)cc1`, the AC40 was 721 nM.

The values above are taken from PubChem BioAssay AID504588 (Broad Institute, 2011).
